The results in this text go back to ChEMBL document CHEMBL1144123, “Activity of triterpenoid glycosides from the root bark of Mussaenda macrophylla against two oral pathogens” (1999).

Structures are written as SMILES. Converted amounts (≈) assume the structure as drawn. The source made the active and inactive calls. The rule behind the calls is not given here.

In one test the test system is Porphyromonas gingivalis. Kind of test: Antibacterial activity against Porphyromonas gingivalis after 48 hrs by microtiter plate method. Type of test: functional. The method in brief: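 Broth microdilution in trypticase soy broth-yeast extract with 0.05% cysteine hydrochloride, menadione (0.02 μg/mL), hemin (5 μg/mL) and 0.02% potassium nitrate. Inoculum 5 × 10^5 CFU/mL; serially diluted test agent, triplicates per concentration. Incubated anaerobically (10% H₂, 5% CO₂, 85% N₂), 37 °C, 48 h. Turbidity read at 650 nm; MIC = lowest concentration keeping absorbance <0.05.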

In another test the test system is Streptococcus mutans. Kind of test: Antibacterial activity against Streptococcus mutans after 48 hrs by microtiter plate method. In kind it is functional. The method in brief: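 Brain-heart infusion broth, inoculum 5 × 10^6 CFU/mL, serial dilutions of test agent in triplicate per concentration, 37 °C for 48 h. Controls were inoculated medium without test agent; blanks were uninoculated medium. Growth read spectrophotometrically at 650 nm; MIC taken as minimum concentration limiting turbidity to <0.05 absorbance.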

`COc1cc(O)c2c(=O)c(O)c(-c3ccc(O)cc3)oc2c1`: the outcome in the test with Porphyromonas gingivalis was Active.

As for `O=c1c(O)c(-c2ccc(O)cc2)oc2cc(O)cc(O)c12`, in the test with Porphyromonas gingivalis, the result was Active. In general, MIC refers to the lowest concentration that inhibits growth of the organism. Take `N=C(NCCCCCCNC(=N)NC(=N)Nc1ccc(Cl)cc1)NC(=N)Nc1ccc(Cl)cc1` [CHLORHEXIDINE]: the MIC in the test with Porphyromonas gingivalis and in the test on Streptococcus mutans was 0.312 µg/mL (≈ 0.617 µM) throughout. As for `C[C@@H]1O[C@@H](OC(=O)[C@]23CCC(C)(C)C[C@H]2C2=CC[C@@H]4[C@@]5(C)C[C@H](O)[C@H](O[C@@H]6O[C@H](CO)[C@@H](O)[C@H](O)[C@H]6O)C(C)(C)[C@@H]5[C@H](O)C[C@@]4(C)[C@]2(C)C[C@H]3O)[C@H](O)[C@H](O)[C@H]1O`, the MIC in the test with Porphyromonas gingivalis is 312 µg/mL (≈ 384 µM); in the test on Streptococcus mutans, more than 1250 µg/mL.

On to `CC1(C)CC[C@]2(C(=O)O)CC[C@]3(C)C(=CC[C@@H]4[C@@]5(C)CC[C@H](O)C(C)(C)[C@@H]5CC[C@]43C)[C@@H]2C1` [OLEANOLIC_ACID], for which, in the test with Porphyromonas gingivalis, the lowest concentration to inhibit growth (MIC) was 625 µg/mL (≈ 1370 µM).

Turning to `O=c1c(O)c(-c2cc(O)c(O)c(O)c2)oc2cc(O)cc(O)c12`, the outcome in the test with Porphyromonas gingivalis was Active. As for `C/C(=C\C=C\[C@@H](C)[C@H]1CC[C@@]2(C)[C@@H]3CC[C@H]4C(C)(C)[C@@H](O[C@H]5O[C@@H](CO)[C@H](O)[C@@H](O[C@@H]6O[C@H](CO)[C@@H](O)[C@H](O)[C@H]6O)[C@@H]5O[C@@H]5O[C@H](CO[C@H]6O[C@@H](CO)[C@H](O)[C@@H](O)[C@@H]6O)[C@@H](O)[C@H](O)[C@H]5O[C@@H]5O[C@@H](C)[C@H](O)[C@@H](O)[C@H]5O)CC[C@@]45C[C@@]35CC[C@]12C)C(=O)O`, the MIC against Porphyromonas gingivalis was 156 µg/mL (≈ 125 µM); with Streptococcus mutans, more than 1250 µg/mL. Consider `CC(=O)O[C@H]1CC[C@]2(C)[C@H]3CC=C4[C@@H]5CC(C)(C)CC[C@]5(C)CC[C@@]4(C)[C@]3(C)C[C@@H](O)[C@H]2C1(C)C`, for which the MIC is 78 µg/mL (≈ 161 µM) with Porphyromonas gingivalis and more than 1250 µg/mL in the test on Streptococcus mutans. On to `CC(=O)O[C@H]1CC[C@]2(C)[C@H]3CC=C4[C@@H]5CC(C)(C)CC[C@]5(C(=O)O)CC[C@@]4(C)[C@]3(C)CC[C@H]2C1(C)C` [ACETYL OLEANOLIC ACID], for which the MIC with Porphyromonas gingivalis was 39 µg/mL (≈ 78.2 µM); in the test on Streptococcus mutans, more than 1250 µg/mL. With `CC1(C)CC[C@]2(C(=O)O[C@@H]3O[C@H](CO)[C@@H](O)[C@H](O)[C@H]3O)[C@H](O)C[C@]3(C)C(=CC[C@@H]4[C@@]5(C)C[C@H](O)[C@H](O)C(C)(C)[C@@H]5[C@H](O)C[C@]43C)[C@@H]2C1`, the MIC against Porphyromonas gingivalis is 312 µg/mL (≈ 468 µM); in the test on Streptococcus mutans, more than 1250 µg/mL.

Regarding `C[C@@H]1O[C@@H](OC(=O)[C@]23CCC(C)(C)C[C@H]2C2=CC[C@@H]4[C@@]5(C)C[C@H](O)[C@H](O[C@@H]6O[C@H](CO)[C@@H](O)[C@H](O)[C@H]6O)[C@@](C)(CO)[C@@H]5[C@H](O)C[C@@]4(C)[C@]2(C)C[C@H]3O)[C@H](O)[C@H](O)[C@H]1O`, the MIC is 78 µg/mL (≈ 94.1 µM) in the test on Porphyromonas gingivalis and more than 1250 µg/mL against Streptococcus mutans.
